ChEMBL document CHEMBL1123757, “Selective thromboxane synthetase inhibitors and antihypertensive agents. New derivatives of 4-hydrazino-5H-pyridazino[4,5-b]indole, 4-hydrazinopyridazino[4,5-a]indole, and related compounds” (J Med Chem, 1987)

Key:
Rattus norvegicus [1] = test: Antihypertensive activity in spontaneously hypertensive rats (SHR) measured by percentage fall in arterial pressure (AP) at 25 mg/kg administered perorally at 1 h; type: functional, Artery; conditions: route oral
How it was run: (§1)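 Oral dosing at 2.5 mL/kg to unanesthetized male and female Okamoto-strain SHR (8 weeks old, 300–350 g, systolic pressure ≥190 mmHg, heart rate 400–650 beats/min), five per dose. Vehicle was normal saline or saline with 0.2% (carboxymethyl)cellulose and 1.0% Tween 80. AP measured on the tail by mechanical transduction at set times; expressed as percentage fall from control.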

Rattus norvegicus [2] = test: Antihypertensive activity in spontaneously hypertensive rats (SHR) measured by percentage fall in cardiac rhythm (CR) at 25 mg/kg administered intraperitoneally at 24 h; type: functional, Heart; conditions: route intraperitoneal
How it was run: (§2)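 Unanesthetized Okamoto-strain SHR, male and female, 8 weeks old, 300–350 g, systolic pressure ≥190 mmHg, heart rate 400–650 beats/min; five animals per dose. Given ip at 2.5 mL/kg, dissolved or suspended in normal saline or saline with 0.2% (carboxymethyl)cellulose and 1.0% Tween 80. Tail AP and CR recorded by mechanical transduction at set times; reported as percentage fall from control.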

Rattus norvegicus [3] = test: Antihypertensive activity in spontaneously hypertensive rats (SHR) measured by percentage fall in cardiac rhythm (CR) at 1 mg/kg administered intraperitoneally at 5 h; type: functional, Heart; conditions: route intraperitoneal; how it was run: as §2
Rattus norvegicus [4] = test: Antihypertensive activity in spontaneously hypertensive rats (SHR) measured by percentage fall in arterial pressure (AP) at 25 mg/kg administered intraperitoneally at 5 h; type: functional, Artery; conditions: route intraperitoneal; how it was run: as §2
Rattus norvegicus [5] = test: Antihypertensive activity in spontaneously hypertensive rats (SHR) measured by percentage fall in cardiac rhythm (CR) at 25 mg/kg administered intraperitoneally at 5 h; type: functional, Heart; conditions: route intraperitoneal
How it was run: (§3)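 Conscious SHR (Okamoto strain), 8 weeks old, male and female, 300–350 g, systolic BP ≥190 mmHg, CR 400–650 beats/min. Given ip or po at 2.5 mL/kg in normal saline or saline with 0.2% (carboxymethyl)cellulose and 1.0% Tween 80. Tail AP and CR recorded by mechanical transduction at 1, 3, 5 and 24 h, five animals per dose. Effect expressed as % fall versus control.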

Rattus norvegicus [6] = test: Antihypertensive activity in spontaneously hypertensive rats (SHR) measured by percentage fall in arterial pressure (AP) at 25 mg/kg administered intraperitoneally at 3 h; type: functional, Artery; conditions: route intraperitoneal; how it was run: as §2
Rattus norvegicus [7] = test: Antihypertensive activity in spontaneously hypertensive rats (SHR) measured by percentage fall in arterial pressure (AP) at 5 mg/kg administered intraperitoneally at 1 h; type: functional, Artery; conditions: route intraperitoneal; how it was run: as §2
Rattus norvegicus [8] = test: Antihypertensive activity in spontaneously hypertensive rats (SHR) measured by percentage fall in cardiac rhythm (CR) at 5 mg/kg administered intraperitoneally at 5 h; type: functional, Heart; conditions: route intraperitoneal; how it was run: as §3
Rattus norvegicus [9] = test: Antihypertensive activity in spontaneously hypertensive rats (SHR) measured by percentage fall in arterial pressure (AP) at 5 mg/kg administered intraperitoneally at 24 h; type: functional, Artery; conditions: route intraperitoneal; how it was run: as §2
Rattus norvegicus [10] = test: Antihypertensive activity in spontaneously hypertensive rats (SHR) measured by percentage fall in cardiac rhythm (CR) at 25 mg/kg administered perorally at 3 h; type: functional, Heart; conditions: route oral; how it was run: as §3
Rattus norvegicus [11] = test: Antihypertensive activity in spontaneously hypertensive rats (SHR) measured by percentage fall in cardiac rhythm (CR) at 25 mg/kg administered intraperitoneally at 3 h; type: functional, Heart; conditions: route intraperitoneal; how it was run: as §2
Rattus norvegicus [12] = test: Antihypertensive activity in spontaneously hypertensive rats (SHR) measured by percentage fall in cardiac rhythm (CR) at 5 mg/kg administered intraperitoneally at 1 h; type: functional, Heart; conditions: route intraperitoneal; how it was run: as §3
Rattus norvegicus [13] = test: Antihypertensive activity in spontaneously hypertensive rats (SHR) measured by percentage fall in cardiac rhythm (CR) at 1 mg/kg administered intraperitoneally at 1 h; type: functional, Heart; conditions: route intraperitoneal; how it was run: as §2
Rattus norvegicus [14] = test: Antihypertensive activity in spontaneously hypertensive rats (SHR) measured by percentage fall in arterial pressure (AP) at 5 mg/kg administered intraperitoneally at 3 h; type: functional, Artery; conditions: route intraperitoneal; how it was run: as §2
Rattus norvegicus [15] = test: Antihypertensive activity in spontaneously hypertensive rats (SHR) measured by percentage fall in cardiac rhythm (CR) at 1 mg/kg administered intraperitoneally at 3 h; type: functional, Heart; conditions: route intraperitoneal; how it was run: as §2
Rattus norvegicus [16] = test: Antihypertensive activity in spontaneously hypertensive rats (SHR) measured by percentage fall in cardiac rhythm (CR) at 5 mg/kg administered intraperitoneally at 24 h; type: functional, Heart; conditions: route intraperitoneal; how it was run: as §3
Rattus norvegicus [17] = test: Antihypertensive activity in spontaneously hypertensive rats (SHR) measured by percentage fall in cardiac rhythm (CR) at 25 mg/kg administered perorally at 1 h; type: functional, Heart; conditions: route oral; how it was run: as §3
Rattus norvegicus [18] = test: Antihypertensive activity in spontaneously hypertensive rats (SHR) measured by percentage fall in arterial pressure (AP) at 25 mg/kg administered intraperitoneally at 24 h; type: functional, Artery; conditions: route intraperitoneal; how it was run: as §2
Rattus norvegicus [19] = test: Antihypertensive activity in spontaneously hypertensive rats (SHR) measured by percentage fall in arterial pressure (AP) at 5 mg/kg administered intraperitoneally at 5 h; type: functional, Artery; conditions: route intraperitoneal; how it was run: as §2
Rattus norvegicus [20] = test: Antihypertensive activity in spontaneously hypertensive rats (SHR) measured by percentage fall in arterial pressure (AP) at 25 mg/kg administered perorally at 3 h; type: functional, Artery; conditions: route oral; how it was run: as §1
Rattus norvegicus [21] = test: Antihypertensive activity in spontaneously hypertensive rats (SHR) measured by percentage fall in arterial pressure (AP) at 1 mg/kg administered intraperitoneally at 3 h; type: functional, Artery; conditions: route intraperitoneal; how it was run: as §2
Rattus norvegicus [22] = test: Antihypertensive activity in spontaneously hypertensive rats (SHR) measured by percentage fall in arterial pressure (AP) at 25 mg/kg administered intraperitoneally at 1 h; type: functional, Artery; conditions: route intraperitoneal; how it was run: as §2
Rattus norvegicus [23] = test: Antihypertensive activity in spontaneously hypertensive rats (SHR) measured by percentage fall in cardiac rhythm (CR) at 25 mg/kg administered intraperitoneally at 1 h; type: functional, Heart; conditions: route intraperitoneal; how it was run: as §2
Rattus norvegicus [24] = test: Antihypertensive activity in spontaneously hypertensive rats (SHR) measured by percentage fall in arterial pressure (AP) at 25 mg/kg administered perorally at 5 h; type: functional, Artery; conditions: route oral; how it was run: as §1
Rattus norvegicus [25] = test: Antihypertensive activity in spontaneously hypertensive rats (SHR) measured by percentage fall in cardiac rhythm (CR) at 5 mg/kg administered intraperitoneally at 3 h; type: functional, Heart; conditions: route intraperitoneal; how it was run: as §3
Rattus norvegicus [26] = test: Antihypertensive activity in spontaneously hypertensive rats (SHR) measured by percentage fall in cardiac rhythm (CR) at 25 mg/kg administered perorally at 5 h; type: functional, Heart; conditions: route oral; how it was run: as §3

How did the “Decrease in AP” value (Rattus norvegicus [1]) turn out when `Br.Br.NNc1[nH]ncc2c3cc(O)ccc3nc1-2` was run?
Its value is 29%.

And the “Decrease in CR” value (Rattus norvegicus [2])?
Its value is 18%.

What about the “Decrease in CR” value (Rattus norvegicus [3]) of the same compound?
Its value is 19%.

What about the “Decrease in AP” value (Rattus norvegicus [4]) of the same compound?
The value was 63%.

And the “Decrease in CR” value (Rattus norvegicus [5])?
The value was 44%.

What about the “Decrease in AP” value (Rattus norvegicus [6]) of the same compound?
Its value is 67%.

What about the “Decrease in AP” value (Rattus norvegicus [7]) of the same compound?
Its value is 27%.

What about the “Decrease in CR” value (Rattus norvegicus [8]) of the same compound?
The value was 24%.

And the “Decrease in AP” value (Rattus norvegicus [9])?
Its value is 6%.

And the “Decrease in CR” value (Rattus norvegicus [10])?
Its value is 24%.

And the “Decrease in CR” value (Rattus norvegicus [11])?
The value was 16%.

What about the “Decrease in CR” value (Rattus norvegicus [12]) of the same compound?
Its value is 64%.

What about the “Decrease in CR” value (Rattus norvegicus [13]) of the same compound?
Its value is 22%.

And the “Decrease in AP” value (Rattus norvegicus [14])?
Its value is 16%.

And the “Decrease in CR” value (Rattus norvegicus [15])?
The value was 13%.

And the “Decrease in CR” value (Rattus norvegicus [16])?
Its value is 28%.

What about the “Decrease in CR” value (Rattus norvegicus [17]) of the same compound?
Its value is 17%.

And the “Decrease in AP” value (Rattus norvegicus [18])?
Its value is 28%.

And the “Decrease in AP” value (Rattus norvegicus [19])?
Its value is 10%.

What about the “Decrease in AP” value (Rattus norvegicus [20]) of the same compound?
The value was 27%.

What about the “Decrease in AP” value (Rattus norvegicus [21]) of the same compound?
Its value is -6%.

And the “Decrease in AP” value (Rattus norvegicus [22])?
Its value is 70%.

What about the “Decrease in CR” value (Rattus norvegicus [23]) of the same compound?
Its value is 19%.

And the “Decrease in AP” value (Rattus norvegicus [24])?
The value was 8%.

What about the “Decrease in CR” value (Rattus norvegicus [25]) of the same compound?
The value was 30%.

What about the “Decrease in CR” value (Rattus norvegicus [26]) of the same compound?
The value was 8%.
